Results from ChEMBL document CHEMBL3243994, “Synthesis of medroxyprogesterone bromoacetate for affinity labeling” (J Med Chem, 1977).
Activity calls are given as the source filed them. The rule behind the calls is not given here.

What was measured:
Rattus norvegicus [1] = assay: Termination of pregnancy in intact rat assessed as fetal resorption administered into uterine lumen on day 7 measured on day 14; type: functional, organism-based
[2] = target: 3-alpha-(or 20-beta)-hydroxysteroid dehydrogenase (Streptomyces exfoliatus) (UniProt P19992); assay: Inhibition of 20beta-hydroxy steroid dehydrogenase in Streptomyces hydrogenans assessed as half life of enzyme inactivation at 50 uM
How it was run: (§1)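 20β-Hydroxy steroid dehydrogenase from Streptomyces hydrogenans (4.2×10^-7 M) in 0.05 M phosphate buffer, pH 7.0, with 15% glycerol, was incubated with the bromoacetate steroid at 5×10^-5 M at 25 °C. Remaining activity was followed over time as NADH-dependent cortisone reduction to assess time-dependent, irreversible inactivation. The inactivation half-life was taken from the rate of activity loss.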

Rattus norvegicus [3] = assay: Progestational activity in 9-day old pregnant bilateral ovariectomized Sprague-Dawley albino rat assessed as unresorbed fetus at 0.074 mg, sc for 2 days beginning 3 hrs prior to overiectomy measured on day 12 in presence of 17beta-estradiol; type: functional, organism-based
How it was run: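 Pregnant albino rats (Holtzman, day 9, 275–305 g) were used in a group of five. They received a subcutaneous steroid/17β-estradiol mixture in 0.2 mL sesame oil 3 h before bilateral ovariectomy and a second injection 12 h later, with nothing given afterwards. On day 12 the rats were sacrificed and autopsied, and the intact uteri removed to score the fetuses.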

[4] = target: 3-alpha-(or 20-beta)-hydroxysteroid dehydrogenase (Streptomyces exfoliatus) (UniProt P19992); assay: Time-dependent inhibition of 20beta-hydroxy steroid dehydrogenase in Streptomyces hydrogenans assessed as inhibition of […] at 50 uM; how it was run: as §1
Rattus norvegicus [5] = assay: Progestational activity in 9-day old pregnant bilateral ovariectomized Sprague-Dawley albino rat assessed as viable fetus at 0.074 to 0.15 mg, sc for 3 days beginning 3 hrs prior to overiectomy measured on day 12 in presence of 17beta-estradiol; type: functional, organism-based
How it was run: (§2)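 Albino rats (Holtzman), 9 days pregnant and weighing 275–305 g, were used in groups of five. They received subcutaneous steroid in 0.2 mL sesame oil together with 17β-estradiol, 3 h before bilateral ovariectomy. Injections were repeated every 12 h for 3 days. On day 12 the animals were killed, opened by a ventral longitudinal incision, and the intact uteri removed to examine the fetuses.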

[6] = target: 3-alpha-(or 20-beta)-hydroxysteroid dehydrogenase (Streptomyces exfoliatus) (UniProt P19992); assay: Irreversible inhibition of 20beta-hydroxy steroid dehydrogenase in Streptomyces hydrogenans assessed as inhibition of […] at 50 uM; how it was run: as §1
Rattus norvegicus [7] = assay: Progestational activity in 9-day old pregnant bilateral ovariectomized Sprague-Dawley albino rat assessed as viable fetus at 1 mg, sc for 3 days beginning 3 hrs prior to overiectomy measured on day 12 in presence of 17beta-estradiol; type: functional, organism-based
How it was run: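 Groups of five 9-day-pregnant albino rats (275–305 g) received sc injections in 0.2 mL sesame oil together with 17β-estradiol (0.1×10^-3 mg), starting 3 h before bilateral ovariectomy. Injections were repeated every 12 h for 3 days. On day 12 the animals were sacrificed and opened by longitudinal ventral incision, and the intact uteri were removed to examine the fetuses.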

Rattus norvegicus [8] = assay: Progestational activity in 9-day old pregnant bilateral ovariectomized Sprague-Dawley albino rat assessed as viable fetus at 0.055 to 0.11 mg, sc for 3 days beginning 3 hrs prior to overiectomy measured on day 12 in presence of 17beta-estradiol; type: functional, organism-based; how it was run: as §2

Chain of 3-alpha-(or 20-beta)-hydroxysteroid dehydrogenase (Streptomyces exfoliatus) (P19992 whole entry): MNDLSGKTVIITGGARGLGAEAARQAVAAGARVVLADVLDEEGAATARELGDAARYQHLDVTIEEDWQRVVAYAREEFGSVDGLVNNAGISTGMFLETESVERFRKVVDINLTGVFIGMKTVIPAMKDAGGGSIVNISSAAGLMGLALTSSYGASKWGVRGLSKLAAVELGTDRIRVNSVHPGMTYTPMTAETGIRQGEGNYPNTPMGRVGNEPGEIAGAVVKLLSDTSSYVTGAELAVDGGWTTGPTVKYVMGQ

SMILES	Activity (Rattus norvegicus [1])	T1/2 [2] [h]	other results
CC(=O)[C@H]1CC[C@H]2[C@@H]3CCC4=CC(=O)CC[C@]4(C)[C@H]3[C@H](OC(=O)CBr)C[C@]12C	Active		
CC(=O)[C@@]1(OC(=O)CBr)CC[C@H]2[C@@H]3C[C@H](C)C4=CC(=O)CC[C@]4(C)[C@H]3CC[C@@]21C	inactive	15	Activity (Rattus norvegicus [3]): Active; inhibition [4]: Active; Activity (Rattus norvegicus [5]): Active; inhibition [6]: Active
CC(=O)[C@H]1CC[C@H]2[C@@H]3CCC4=CC(=O)CC[C@]4(C)[C@H]3CC[C@]12C			Activity (Rattus norvegicus [7]): Active
CC(=O)[C@H]1[C@H](OC(=O)CBr)C[C@H]2[C@@H]3CCC4=CC(=O)CC[C@]4(C)[C@H]3CC[C@@]21C	Active	4	
C[C@]12CC[C@H]3[C@@H](CCC4=CC(=O)CC[C@@H]43)[C@@H]1CC[C@@H]2OC(=O)CBr	Active		
CC(=O)O[C@]1(C(C)=O)CC[C@H]2[C@@H]3C[C@H](C)C4=CC(=O)CC[C@]4(C)[C@H]3CC[C@@]21C			Activity (Rattus norvegicus [8]): Active
